Assay results reported in ChEMBL document CHEMBL1687781, “Comparative biochemical and computational study of the role of naturally occurring mutations at Ambler positions 104 and 170 in GES β-lactamases” (Antimicrob Agents Chemother, 2010).
Converted amounts (≈) assume the structure as drawn.

Key:
Type in all cases: functional
Escherichia coli [1] = experiment: Antimicrobial activity against Escherichia coli DH5[alpha] transformed with pAC-ges1 plasmid encoding Beta-lactamase GES-7 K104, G170 mutant by Etest method
Escherichia coli [2] = experiment: Antimicrobial activity against Escherichia coli DH5[alpha] transformed with pAC-ges1 plasmid encoding Beta-lactamase GES-1 E104, G170 mutant in presence of at 4 ug/ml Tazobactam by Etest method
Method in brief: (§1)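 E. coli DH5α host, either untransformed or carrying pACYC184-based clones of the GES variant genes; the source gene came from integron plasmid pBC-ges1. MICs were read by Etest following the manufacturer's recommendations, with the inhibitor held at a fixed 4 μg/ml.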

Escherichia coli [3] = experiment: Antimicrobial activity against Escherichia coli DH5[alpha] in presence of at 4 ug/ml Tazobactam by Etest method; method in brief: as §1
Escherichia coli [4] = experiment: Antimicrobial activity against Escherichia coli DH5[alpha] transformed with pAC-ges1 plasmid encoding Beta-lactamase GES-5 E104, S170 mutant in presence of at 4 ug/ml Tazobactam by Etest method; method in brief: as §1
Escherichia coli [5] = experiment: Antimicrobial activity against Escherichia coli DH5[alpha] transformed with pAC-ges1 plasmid encoding Beta-lactamase GES-7 K104, G170 mutant in presence of at 4 ug/ml Tazobactam by Etest method; method in brief: as §1
Escherichia coli [6] = experiment: Antimicrobial activity against Escherichia coli DH5[alpha] by Etest method
Escherichia coli [7] = experiment: Antimicrobial activity against Escherichia coli DH5[alpha] transformed with pAC-ges1 plasmid encoding Beta-lactamase GES-2 E104, N170 mutant by Etest method
Escherichia coli [8] = experiment: Antimicrobial activity against Escherichia coli DH5[alpha] transformed with pAC-ges1 plasmid encoding Beta-lactamase GES-13 K104, N170 mutant in presence of at 4 ug/ml Tazobactam by Etest method; method in brief: as §1
Escherichia coli [9] = experiment: Antimicrobial activity against Escherichia coli DH5[alpha] transformed with pAC-ges1 plasmid encoding Beta-lactamase GES-5 E104, S170 mutant by Etest method
Escherichia coli [10] = experiment: Antimicrobial activity against Escherichia coli DH5[alpha] transformed with pAC-ges1 plasmid encoding Beta-lactamase GES-6 K104, S170 mutant in presence of at 4 ug/ml Tazobactam by Etest method; method in brief: as §1
Escherichia coli [11] = experiment: Antimicrobial activity against Escherichia coli DH5[alpha] transformed with pAC-ges1 plasmid encoding Beta-lactamase GES-1 E104, G170 mutant by Etest method
Escherichia coli [12] = experiment: Antimicrobial activity against Escherichia coli DH5[alpha] transformed with pAC-ges1 plasmid encoding Beta-lactamase GES-2 E104, N170 mutant in presence of at 4 ug/ml Tazobactam by Etest method; method in brief: as §1
Escherichia coli [13] = experiment: Antimicrobial activity against Escherichia coli DH5[alpha] transformed with pAC-ges1 plasmid encoding Beta-lactamase GES-13 K104, N170 mutant by Etest method
Escherichia coli [14] = experiment: Antimicrobial activity against Escherichia coli DH5[alpha] transformed with pAC-ges1 plasmid encoding Beta-lactamase GES-6 K104, S170 mutant by Etest method

Compound `CCN1CCN(C(=O)N[C@@H](C(=O)N[C@@H]2C(=O)N3[C@@H]2SC(C)(C)[C@@H]3C(=O)O)c2ccccc2)C(=O)C1=O` [PIPERACILLIN] has an MIC (Escherichia coli [1]) of 12 µg/mL (≈ 23.2 µM), an MIC (Escherichia coli [2]) of 1 µg/mL and an MIC (Escherichia coli [3]) of 1 µg/mL. The MIC (Escherichia coli [4]) was 2 µg/mL, the MIC (Escherichia coli [5]) was 1 µg/mL and the MIC (Escherichia coli [6]) was 4 µg/mL (≈ 7.73 µM). The MIC (Escherichia coli [7]) was 4 µg/mL (≈ 7.73 µM), the MIC (Escherichia coli [8]) was 1 µg/mL and the MIC (Escherichia coli [9]) was 8 µg/mL (≈ 15.5 µM). It also gave an MIC (Escherichia coli [10]) of 2 µg/mL, an MIC (Escherichia coli [11]) of 8 µg/mL (≈ 15.5 µM) and an MIC (Escherichia coli [12]) of 1 µg/mL. It also gave an MIC (Escherichia coli [13]) of 8 µg/mL (≈ 15.5 µM) and an MIC (Escherichia coli [14]) of 12 µg/mL (≈ 23.2 µM).
